Compound activity (PubChem)
Rows were chosen to be rich in hits. Some 1.5% of all compounds tested hit in one or more screens of this group.
PDI inh = PDI (human) enzyme inhibition | P07237 | PDI insulin aggregation turbidity, A650, 90 min | inhibition, % at 10 µM | 350,000 tested, 0.052% active | AID 588391;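 active means mean inhibition across replicates of 30% or more, whatever share of single replicates reach that level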
SIRT5 inh = inhibitors of human sirtuin-5 desuccinylase | 330,000 tested, 1.1% active | AID 652115 | Purified SirT5, succinyl-peptide AMC, trypsin-coupled fluorescence | inhibition, % at 15 µM; in the data active means inhibition above about 15%
S100A4 inh HTS = S100A4-myosin IIA interaction inhibition. 360,000 tested, 0.14% active. inhibition, % at 10.7 µM. P26447. S100A4/TAMRA-MyoIIA peptide fluorescence polarization;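 active means mean inhibition of at least 70% across replicates, with every replicate also reaching that level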
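Compound dosing: one dose per compound; test system: human S100A4 monomer with TAMRA-labelled myosin IIA peptide; probe or stimulus: TAMRA-labelled myosin IIA heavy-chain peptide probe, 5 nM; medium: HEPES buffer with Ca2+, pH 7.2; schedule: 5 min incubation before reading; benchmarks: neutral control DMSO, positive control TFP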
GSIS activator = primary screen for activators of insulin secretion dependent on glucose, INS-1E cells, GLuc reporter luminescence; INS-1E GLuc reporter insulin secretion, 2-3 h; activation, % at 16.6 µM; 370,000 tested, 0.61% active;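 active means lowest replicate activation of at least 40%, so every replicate reaches that level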;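 further: 0% = median of neutral control wells and 100% = median of IBMX positive control wells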
ERp5 inh = inhibitors of human ERp5; Q15084; ERp5 insulin aggregation, absorbance 650 nm, 90 min; inhibition, % at 9.99 µM; 350,000 tested, 0.05% active; AID 651711;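 active means mean replicate inhibition above about 25%, with every replicate also reaching it, limit read from the data, passing the limit was not always enough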
Target sequence (Q15084 whole entry, looked up): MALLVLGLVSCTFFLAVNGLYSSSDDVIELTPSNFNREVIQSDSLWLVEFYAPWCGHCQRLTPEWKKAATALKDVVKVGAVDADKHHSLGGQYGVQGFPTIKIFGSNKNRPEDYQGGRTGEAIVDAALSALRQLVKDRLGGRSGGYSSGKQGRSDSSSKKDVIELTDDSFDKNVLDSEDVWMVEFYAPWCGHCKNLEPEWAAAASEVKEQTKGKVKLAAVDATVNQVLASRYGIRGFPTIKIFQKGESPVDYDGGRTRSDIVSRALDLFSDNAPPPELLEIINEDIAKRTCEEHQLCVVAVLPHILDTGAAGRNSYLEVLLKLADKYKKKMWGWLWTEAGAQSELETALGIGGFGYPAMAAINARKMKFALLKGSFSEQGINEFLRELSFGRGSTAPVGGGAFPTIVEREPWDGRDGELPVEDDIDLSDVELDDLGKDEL
* hit, by the source's call; · = no result shown; ! = not active in a repeat.

SMILES	PDI inh	SIRT5 inh	S100A4 inh HTS	GSIS activator	ERp5 inh
CN1CCN(C2CN(Cc3cn(Cc4cccc(Cl)c4)nn3)S(=O)(=O)C2)CC1 (stereo not drawn)	·	-4	2	-1	3
OC[C@H]1[C@@H](c2ccc(-c3cncnc3)cc2)[C@@H]2CN(CC3CCOCC3)CCCCN12	·	-2	-6	15	2
CSc1ncc(Cl)c(C(=O)Nc2ccccc2C)n1	-2	1	-4	-12	3
COc1ccc(NC(=O)N(C)C[C@H]2OCc3ccccc3-c3c(n(C)c4ccccc34)C(=O)N([C@H](C)CO)C[C@@H]2C)c(OC)c1	·	5	-7	-15	2
Cn1cnc(CCNC(=O)C[C@@H]2CC[C@H]3[C@@H](COC[C@@H](O)CN3C(=O)C3CC3)O2)c1	·	2	81*	-4	-1
CCNC(=O)C[C@@H]1CC[C@@H]2[C@@H](COc3ccc(NC(=O)Nc4ccc(C)cc4)cc3C(=O)N2C)O1	·	-3	-2	-1	6
OC[C@H]1O[C@H](OCCc2ccc(O)cc2)[C@H](O)[C@@H](O)[C@@H]1O	4	·	-1	10	1
COC(=O)c1sc2ccccc2c1NC(=O)c1cccs1	-2	5	-3	58*	-2
COc1ccc(S(=O)(=O)N(C)C[C@H]2OCCCC[C@H](C)Oc3ccc(NS(=O)(=O)c4ccc(F)cc4)cc3C(=O)N([C@H](C)CO)C[C@H]2C)cc1	·	23*	23	-8	1
CC(C)NC(=O)N[C@H]1C=C[C@H](CC(=O)NCc2ccc(Oc3ccccc3)cc2)O[C@H]1CO	·	1	0	-6	-6
C[C@H]1CN([C@@H](C)CO)C(=O)c2cc(Br)cnc2O[C@@H]1CN(C)C(=O)Nc1ccccc1	·	2	23	-3	-4
O=C(OCc1ccccc1)/C(=C/c1ccc(Cl)cc1)NC(=O)c1ccccc1Cl	2	·	·	70*	·
CCCC#Cc1cnc2c(c1)C(=O)N([C@H](C)CO)C[C@@H](C)[C@@H](CN(C)C(=O)Nc1c(C)noc1C)O2	·	-2	7	8	-9
C#CC1(NC(=O)NC(C)C)CCCCC1	-2	94*	1	17	-2
CCCc1cn(CC[C@@H]2CC[C@H](NC(=O)C3CCCCC3)[C@@H](CO)O2)nn1	·	16*	7	8	-2
C[C@@H]1CN([C@H](C)CO)C(=O)Cc2cc(NC(=O)Nc3cccc4ccccc34)ccc2O[C@@H]1CN(C)C(=O)Nc1cccc2ccccc12	·	16*	-6	22	52*
Cc1ccc(S(=O)(=O)Nc2ccc3c(c2)C(=O)N([C@H](C)CO)C[C@@H](C)[C@@H](CN(C)S(=O)(=O)c2ccc(Cl)cc2)OCCCC[C@H](C)O3)cc1	·	·	·	22	·
O=C(C[C@@H]1CC[C@@H](NC(=O)Cc2ccccn2)[C@@H](CO)O1)NCCCN1CCOCC1	·	15*	13	14	6
CCC(C)c1ccccc1OCCn1ccnc1 (stereo not drawn)	1	·	·	48*	·
O=C(N[C@@H]1CC[C@@H](CCn2cc(C3(O)CCCC3)nn2)O[C@@H]1CO)C1CCOCC1	·	6	36	6	-2
C/C(=N/Oc1nc(C)cc(C)n1)c1ccccc1	-1	·	·	·	·
O=C(C[C@H]1CC[C@H]2[C@@H](COC[C@@H](O)CN2S(=O)(=O)c2cccc(Cl)c2)O1)Nc1ccc(-c2ccccc2)cc1	·	19*	2	-2	1
CCCNC(=O)N1C[C@H](O)COC[C@@H]2O[C@@H](CC(=O)NCCCN3CCOCC3)CC[C@H]21	·	10	107*!	2	-6
Cc1ccc(S(=O)(=O)N[C@H]2C=C[C@@H](CC(=O)NCCN3CCCCC3)O[C@H]2CO)cc1	·	0	-17	9	4
O=C1CN(S(=O)(=O)Cc2ccccc2)C[C@H]2[C@@H](c3ccc(C#Cc4ccccc4)cc3)[C@H](CO)N12	·	16*	-6	-4	-3
